Test results taken from ChEMBL document CHEMBL4387724, “2-Pyridineformamide N(4)-ring incorporated thiosemicarbazones inhibit MCF-7 cells by inhibiting JNK pathway” (Bioorg Med Chem Lett, 2019).

Columns and labels:
MCF7 [1] = assay: Cytotoxicity against human MCF7 cells assessed as reduction in cell growth incubated for 72 hrs by MTT assay; format: functional, cell-based; settings: MCF7, 72 h
Procedure, shortened: (§1)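 Cells grown in DMEM with 10% FBS and penicillin-streptomycin at 37 °C, 5% CO2, seeded at 3000 cells/well and attached overnight. Screening series given at 1, 3, 10, 100 μM; follow-up agent at 100 nM–3 μM; both 72 h, with 0.1% DMSO vehicle. MTT (5 mg/mL stock) added for 3 h at 37 °C, formazan dissolved in DMSO, absorbance read at 570 nm. Viability expressed as % of DMSO-treated wells from replicates.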

A-375 [2] = assay: Cytotoxicity against human A375 cells assessed as reduction in cell growth at 1 uM incubated for 72 hrs by MTT assay relative to control; format: functional; settings: A-375, 72 h, read-out: GI; procedure, shortened: as §1
MCF7 [3] = assay: Cytotoxicity against human MCF7 cells assessed as reduction in cell growth at 100 uM incubated for 72 hrs by MTT assay relative to control; format: functional; settings: MCF7, 72 h, read-out: GI; procedure, shortened: as §1
A-431 [4] = assay: Cytotoxicity against human A431 cells assessed as reduction in cell growth incubated for 72 hrs by MTT assay; format: functional, cell-based; settings: A-431, 72 h; procedure, shortened: as §1
A-431 [5] = assay: Cytotoxicity against human A431 cells assessed as reduction in cell growth at 100 uM incubated for 72 hrs by MTT assay relative to control; format: functional; settings: A-431, 72 h, read-out: GI; procedure, shortened: as §1
HeLa [6] = assay: Cytotoxicity against human HeLa cells assessed as reduction in cell growth incubated for 72 hrs by MTT assay; format: functional, cell-based; procedure, shortened: as §1
MCF7 [7] = assay: Cytotoxicity against human MCF7 cells assessed as reduction in cell growth at 3 uM incubated for 72 hrs by MTT assay relative to control; format: functional; settings: MCF7, 72 h, read-out: GI; procedure, shortened: as §1
A-431 [8] = assay: Cytotoxicity against human A431 cells assessed as reduction in cell growth at 10 uM incubated for 72 hrs by MTT assay relative to control; format: functional; settings: A-431, 72 h, read-out: GI; procedure, shortened: as §1
HeLa [9] = assay: Cytotoxicity against human HeLa cells assessed as reduction in cell growth at 10 uM incubated for 72 hrs by MTT assay relative to control; format: functional; settings: read-out: GI; procedure, shortened: as §1
A-431 [10] = assay: Cytotoxicity against human A431 cells assessed as reduction in cell growth at 3 uM incubated for 72 hrs by MTT assay relative to control; format: functional; settings: A-431, 72 h, read-out: GI; procedure, shortened: as §1
A-431 [11] = assay: Cytotoxicity against human A431 cells assessed as reduction in cell growth at 30 uM incubated for 72 hrs by MTT assay relative to control; format: functional; settings: A-431, 72 h, read-out: GI
A-375 [12] = assay: Cytotoxicity against human A375 cells assessed as reduction in cell growth incubated for 72 hrs by MTT assay; format: functional, cell-based; settings: A-375, 72 h; procedure, shortened: as §1
MCF7 [13] = assay: Cytotoxicity against human MCF7 cells assessed as reduction in cell growth at 30 uM incubated for 72 hrs by MTT assay relative to control; format: functional; settings: MCF7, 72 h, read-out: GI
A-375 [14] = assay: Cytotoxicity against human A375 cells assessed as reduction in cell growth at 3 uM incubated for 72 hrs by MTT assay relative to control; format: functional; settings: A-375, 72 h, read-out: GI; procedure, shortened: as §1
HeLa [15] = assay: Cytotoxicity against human HeLa cells assessed as reduction in cell growth at 3 uM incubated for 72 hrs by MTT assay relative to control; format: functional; settings: read-out: GI; procedure, shortened: as §1
MCF7 [16] = assay: Cytotoxicity against human MCF7 cells assessed as reduction in cell growth at 1 uM incubated for 72 hrs by MTT assay relative to control; format: functional; settings: MCF7, 72 h, read-out: GI; procedure, shortened: as §1
HeLa [17] = assay: Cytotoxicity against human HeLa cells assessed as reduction in cell growth at 1 uM incubated for 72 hrs by MTT assay relative to control; format: functional; settings: read-out: GI; procedure, shortened: as §1
MCF7 [18] = assay: Cytotoxicity against human MCF7 cells assessed as reduction in cell growth at 10 uM incubated for 72 hrs by MTT assay relative to control; format: functional; settings: MCF7, 72 h, read-out: GI; procedure, shortened: as §1
A-375 [19] = assay: Cytotoxicity against human A375 cells assessed as reduction in cell growth at 100 uM incubated for 72 hrs by MTT assay relative to control; format: functional; settings: A-375, 72 h, read-out: GI; procedure, shortened: as §1
A-375 [20] = assay: Cytotoxicity against human A375 cells assessed as reduction in cell growth at 30 uM incubated for 72 hrs by MTT assay relative to control; format: functional; settings: A-375, 72 h, read-out: GI
HeLa [21] = assay: Cytotoxicity against human HeLa cells assessed as reduction in cell growth at 30 uM incubated for 72 hrs by MTT assay relative to control; format: functional; settings: read-out: GI
HeLa [22] = assay: Cytotoxicity against human HeLa cells assessed as reduction in cell growth at 100 uM incubated for 72 hrs by MTT assay relative to control; format: functional; settings: read-out: GI; procedure, shortened: as §1
A-375 [23] = assay: Cytotoxicity against human A375 cells assessed as reduction in cell growth at 10 uM incubated for 72 hrs by MTT assay relative to control; format: functional; settings: A-375, 72 h, read-out: GI; procedure, shortened: as §1
A-431 [24] = assay: Cytotoxicity against human A431 cells assessed as reduction in cell growth at 1 uM incubated for 72 hrs by MTT assay relative to control; format: functional; settings: A-431, 72 h, read-out: GI; procedure, shortened: as §1

Question: How did the IC50 (MCF7 [1]) turn out when `N/C(=N\NC(=S)N1CCSCC1)c1ccc(F)cn1` was run?
Answer: 21400 nM

Question: And the inhibition of growth at 1 µM (A-375 [2])?
Answer: 55.1%

Question: What about the inhibition of growth at 100 µM (MCF7 [3]) of the same compound?
Answer: 65.7%

Question: What about the IC50 (A-431 [4]) of the same compound?
Answer: 1200 nM

Question: What about the inhibition of growth at 100 µM (A-431 [5]) of the same compound?
Answer: 86.6%

Question: What about the IC50 (HeLa [6]) of the same compound?
Answer: 1700 nM

Question: And the inhibition of growth at 3 µM (MCF7 [7])?
Answer: 35.4%

Question: And the inhibition of growth at 10 µM (A-431 [8])?
Answer: 61.8%

Question: And the inhibition of growth at 10 µM (HeLa [9])?
Answer: 70.5%

Question: What about the inhibition of growth at 3 µM (A-431 [10]) of the same compound?
Answer: 61.2%

Question: What about the inhibition of growth at 30 µM (A-431 [11]) of the same compound?
Answer: 84.6%

Question: What about the IC50 (A-375 [12]) of the same compound?
Answer: 900 nM

Question: And the inhibition of growth at 30 µM (MCF7 [13])?
Answer: 58.8%

Question: What about the inhibition of growth at 3 µM (A-375 [14]) of the same compound?
Answer: 62.2%

Question: And the inhibition of growth at 3 µM (HeLa [15])?
Answer: 62.9%

Question: And the inhibition of growth at 1 µM (MCF7 [16])?
Answer: 30.6%

Question: And the inhibition of growth at 1 µM (HeLa [17])?
Answer: 19.6%

Question: What about the inhibition of growth at 10 µM (MCF7 [18]) of the same compound?
Answer: 38.1%

Question: And the inhibition of growth at 100 µM (A-375 [19])?
Answer: 83.2%

Question: What about the inhibition of growth at 30 µM (A-375 [20]) of the same compound?
Answer: 78.7%

Question: And the inhibition of growth at 30 µM (HeLa [21])?
Answer: 81.7%

Question: And the inhibition of growth at 100 µM (HeLa [22])?
Answer: 88.1%

Question: And the inhibition of growth at 10 µM (A-375 [23])?
Answer: 70.9%

Question: And the inhibition of growth at 1 µM (A-431 [24])?
Answer: 48.7%

Question: How did the IC50 (MCF7 [1]) turn out when `Cc1cccc(/C(N)=N/NC(=S)N2CCN(c3ccccn3)CC2)n1` was run?
Answer: > 100000 nM

Question: And the inhibition of growth at 1 µM (A-375 [2])?
Answer: 58.4%

Question: And the inhibition of growth at 100 µM (MCF7 [3])?
Answer: 49.8%

Question: What about the IC50 (A-431 [4]) of the same compound?
Answer: 19600 nM

Question: And the inhibition of growth at 100 µM (A-431 [5])?
Answer: 78.9%

Question: And the IC50 (HeLa [6])?
Answer: 900 nM

Question: What about the inhibition of growth at 3 µM (MCF7 [7]) of the same compound?
Answer: 27.1%

Question: What about the inhibition of growth at 10 µM (A-431 [8]) of the same compound?
Answer: 43%

Question: And the inhibition of growth at 10 µM (HeLa [9])?
Answer: 72.8%

Question: And the inhibition of growth at 3 µM (A-431 [10])?
Answer: 34.3%

Question: What about the inhibition of growth at 30 µM (A-431 [11]) of the same compound?
Answer: 57.4%

Question: What about the IC50 (A-375 [12]) of the same compound?
Answer: 850 nM

Question: What about the inhibition of growth at 30 µM (MCF7 [13]) of the same compound?
Answer: 36%

Question: What about the inhibition of growth at 3 µM (A-375 [14]) of the same compound?
Answer: 61.8%

Question: What about the inhibition of growth at 3 µM (HeLa [15]) of the same compound?
Answer: 72.7%

Question: What about the inhibition of growth at 1 µM (MCF7 [16]) of the same compound?
Answer: 8.5%

Question: And the inhibition of growth at 1 µM (HeLa [17])?
Answer: 51.8%

Question: And the inhibition of growth at 10 µM (MCF7 [18])?
Answer: 20.8%

Question: What about the inhibition of growth at 100 µM (A-375 [19]) of the same compound?
Answer: 83.8%

Question: And the inhibition of growth at 30 µM (A-375 [20])?
Answer: 74.8%

Question: And the inhibition of growth at 30 µM (HeLa [21])?
Answer: 86.3%

Question: And the inhibition of growth at 100 µM (HeLa [22])?
Answer: 86.3%

Question: What about the inhibition of growth at 10 µM (A-375 [23]) of the same compound?
Answer: 63.3%

Question: And the inhibition of growth at 1 µM (A-431 [24])?
Answer: 9.2%
